Published values collected from several papers.
Target: RAC-alpha serine/threonine-protein kinase (AKT1, Homo sapiens, UniProt P31749)

| Structure (SMILES) | observed | method | tested at | remaining binding [%] |
| --- | --- | --- | --- | --- |
| Cc1cnc(Nc2ccc(C(=O)N3CCC(N4CCCC4)CC3)cc2)nc1-c1cc2ccccc2s1 | binding | competition with immobilised ligand | 1 µM | 100 |
| COc1cnc(Nc2cccc(S(N)(=O)=O)c2)nc1N1CCN(c2ccccc2)CC1 | binding | competition with immobilised ligand | 1 µM | 100 |
| Cc1nc(Cc2cccc(C(F)(F)F)c2)sc1-c1ccc(C(N)=O)nc1 | cell-free assay | competition with immobilised ligand | 1 µM | 82 |
| COc1ccnn2ncc(-c3ccnc(N(C)C)n3)c12 | binding | – | 1 µM | 100 |
| C=CC(=O)N1CCC(C(=O)NCC(=O)N2CCN(c3nc(-c4cnc(N)nc4C(F)F)nc(N4CCOCC4)n3)CC2)CC1 | binding | competition with immobilised ligand | 1 µM | 94 |
| C[C@H](c1ccc(F)cc1)N(Cc1cccc(C(=O)O)c1)C(=O)c1cnc2ccccc2c1 | cell-free assay | competition with immobilised ligand | 1 µM | 100 |
| c1cncc(-c2cccc(Nc3nccc(NC4CCCCC4)n3)c2)c1 | binding | competition with immobilised ligand | 10 µM | 71 |
| COc1cnc(Nc2cccc(S(N)(=O)=O)c2)nc1N1CCN(c2ccccc2)C(=O)C1 | binding | competition with immobilised ligand | 1 µM | 100 |
| CS(=O)(=O)N1CCCC(NC(=O)[C@H](CCC2CCCCC2)NC(=O)c2ccc(CNc3ncnc4c3nnn4-c3ccccc3)cc2)C1 (stereo partly shown) | cell-free assay | competition with immobilised ligand | 0.1 µM | 100 |
| CCN1CCN(Cc2ccc(C(=O)Nc3ccc(C)c(Oc4ccc5c(c4)CC(=O)N5)c3)cc2C(F)(F)F)CC1 | binding | competition with immobilised ligand | 1 µM | 94 |
| CN(CCCC(F)(F)F)c1nccc(-c2cnn3ncccc23)n1 | binding | – | 1 µM | 100 |
| O=C(Nc1c[nH]nc1C(=O)NC1CCNCC1)c1cc(F)cc(F)c1 | binding | competition with immobilised ligand | 1 µM | 92 |
| N#Cc1ccccc1CSc1nnc2c(n1)[nH]c1ccccc12 | binding | competition with immobilised ligand | 10 µM | 85 |
| O=C(Nc1cccnn1)N1CCC(=Cc2cccc(Oc3ccc(C(F)(F)F)cn3)c2)CC1 | cell-free assay | competition with immobilised ligand | 1 µM | 93 |
| O=C(NCCCN1CCOCC1)c1ccc(Nc2ncc(Cl)c(-c3ccc(Cl)s3)n2)cc1 | binding | competition with immobilised ligand | 1 µM | 100 |
| N#Cc1ccc(Nc2ccc3[nH]c(=O)[nH]c3c2)c(Cl)c1 | cell-free assay | competition with immobilised ligand | 1 µM | 67 |
| C[C@@H](c1ccc(-n2cnc3c(N)ncnc32)cc1)N1CCc2nn(C)c(Cc3ccccc3)c2C1=O | binding | competition with immobilised ligand | 0.1 µM | 100 |
| C[C@@H]1CCN(c2nccc(-c3cnn4ncccc34)n2)C1 | binding | – | 1 µM | 93 |
| O=C(c1ccc(Nc2ncc(Cl)c(-c3cc4ccccc4s3)n2)cc1)N1CCC(N2CCCC2)CC1 | binding | competition with immobilised ligand | 1 µM | 100 |
| N[C@@H]1CCN(c2nccc(-c3cnn4ncccc34)n2)C1 | binding | – | 1 µM | 100 |
| FC(F)(F)c1ccc2c(c1)nc(-c1cccnc1)n2C1CC1 | cell-free assay | competition with immobilised ligand | 1 µM | 100 |
| CN(c1nccc(-c2cnn3ncccc23)n1)C1CC1 | binding | – | 1 µM | 100 |
| Cc1c(C(=O)O)cc(-c2ccc(C3CCNCC3)cc2)c2ccc(-c3ccc(C(F)(F)F)cc3)cc12 | binding | competition with immobilised ligand | 1 µM | 100 |
| CC1CCCN1c1nccc(-c2cnn3ncccc23)n1 (stereo not shown) | binding | – | 1 µM | 100 |
| C[C@@H]1CN(c2ccc3ncc(-c4ccc5[nH]nc(C6CC6)c5c4)n3n2)C[C@H](C)O1 | binding | competition with immobilised ligand | 0.5 µM | 100 |
